Laboratory results reported in publication PMC5051546 (ACS chemical neuroscience, 2016).
Non-standard residues stand in square brackets, D forms with d. Residues, ends and D or L forms follow the SMILES beside them.

Columns and labels:
Aβ(1–40) aggregates [1] = target: T1, Aβ(1–40) aggregates (Homo sapiens, UniProt P05067); assay: Dynamic light scattering; format: biochemical; conditions: 28 μM Aβ, 1.4 μM peptide; 37 °C; 2 h; z-averaged hydrodynamic diameter; Aβ alone 400 nm after 2 h
Aβ(1–40) aggregates [2] = target: T1, Aβ(1–40) aggregates; assay: Nanoparticle tracking analysis; format: biochemical
Method in brief: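 Aβ(1-40) stock prepared by dissolving in 50% acetonitrile, relyophilizing, and reconstituting in urea/glycine buffer at 12 mg/mL. Samples: 28 µM Aβ alone or with 1.4 µM test peptide, or peptide alone. Nanosight LM10, 405 nm laser, video capture started immediately. One 60-s video per time point over 2 h, room temperature, camera level 13. Buffers 0.02 µm-filtered. Number concentration taken from the instrument-defined scattering volume. Only particles above ~30 nm are detected.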

[3] = target: Aβ(1–40) fibril formation (Homo sapiens, UniProt P05067); assay: Thioflavin T; format: biochemical; conditions: 28 μM Aβ, 1.4 μM peptide; PBSA, 37 °C, up to 48 h; three replicates
Method in brief: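 Aβ(1-40) stock in urea/glycine buffer, previously relyophilized from 50% acetonitrile. 28 µM Aβ incubated in PBSA at 37 °C alone or with 2.8, 1.4 or 0.28 µM test peptide. At 1 or 4, 24 and 48 h, aliquots mixed with 10 µM ThT in PBS. Excitation 440 nm, emission scanned 460–500 nm. Three serial spectra averaged, ThT/PBS background subtracted, 480 nm intensity compared.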

Aβ(1–40) fibrils = Aβ(1–40) fibrils (Homo sapiens, UniProt P05067); assay: Transmission electron microscopy; format: biochemical; conditions: 28 μM Aβ + 1.4 μM peptide; 24 h at 37 °C; PBSA
[4] = Solubility of lyophilized peptide in PBS or water; format: physicochemical

T1 sequence (P05067 672-711 limits assumed): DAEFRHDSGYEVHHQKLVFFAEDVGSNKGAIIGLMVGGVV
Sequence of Aβ(1–40) fibrils (P05067 672-711 limits assumed): as above
Sequence of Aβ(1–40) fibril formation (P05067 672-711 limits assumed): as above

Q: For `CC[C@H](C)[C@@H]1NC(=O)[C@H]([C@@H](C)O)NC(=O)[C@H](Cc2ccc(O)cc2)NC(=O)[C@H](CCCNC(=N)N)NC(=O)[C@@H]2CCCN2C(=O)[C@H]2CCCN2C(=O)[C@H]([C@@H](C)O)NC(=O)[C@H](C(C)C)NC(=O)[C@H](C(C)C)NC(=O)[C@H](CCCCN)NC(=O)[C@H](CO)NC(=O)[C@H](CCC(N)=O)NC(=O)[C@H](CO)NC(=O)[C@H](Cc2ccc(O)cc2)NC(=O)[C@H](CO)NC(=O)[C@H](Cc2ccc(O)cc2)NC(=O)[C@@H]2CCCN2C(=O)[C@H](CO)NC(=O)[C@H](CC(C)C)NC(=O)[C@H](CC(C)C)NC(=O)[C@H](C)NC(=O)[C@H](C)NC1=O` [CG3] (cyclo(SKVVT[dP]PRYTIAALLSPYSYSQ)), which “effect on size and growth rate of Aβ aggregates (DLS)” value (Aβ(1–40) aggregates [1]) is on record?
A: size and growth rate of Aβ aggregates increased

Q: What about the “particles from peptide alone (NTA)” value (Aβ(1–40) aggregates [2]; 1.4 μM peptide in the absence of Aβ, detection limit ~30 nm, data not shown) of the same compound?
A: no detectable particles above background

Q: And the “initial particle number concentration relative to Aβ alone (NTA)” value (Aβ(1–40) aggregates [2]; 28 μM Aβ, 1.4 μM peptide, PBSA, room temperature, shortly after mixing)?
A: about 2 fold

Q: What about the “mean hydrodynamic diameter of aggregates after 2 h (NTA)” value (Aβ(1–40) aggregates [2]; 28 μM Aβ, 1.4 μM peptide, number-averaged) of the same compound?
A: ~ 400 nm

Q: And the “mean hydrodynamic diameter of aggregates shortly after mixing (NTA)” value (Aβ(1–40) aggregates [2]; 28 μM Aβ, 1.4 μM peptide, number-averaged, Aβ alone ~80 nm)?
A: 120 nm

Q: And the “inhibition of ThT fluorescence at 20:1 Aβ/peptide” value [3]?
A: partially inhibited

Q: What about the “Aβ aggregate morphology by TEM” value (Aβ(1–40) fibrils) of the same compound?
A: still a large number of fibrils, but many appeared to be shorter

Q: What about the solubility ([4]; aqueous buffer) of the same compound?
A: > 650 µg/mL

Q: What about the solubility ([4]; water) of the same compound?
A: > 600 µM
